Measured values: ChEMBL document CHEMBL1128240, “Studies on new acidic azoles as glucose-lowering agents in obese, diabetic db/db mice” (J Med Chem, 1995)
One block for each compound: values may come before it. Activity calls are given as the source filed them. No cut-off for these calls is given here.

How the values were obtained:
Mus musculus [1] = assay: percentage change in plasma glucose concentration of drug treated mice relative to vehicle controls at 20 mg/kg (once daily perorally x 4) in groups of db/db mice compared to vehicle control; assay type: functional; conditions: route oral
Summary of the method: (§1)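 Male C57BL/KsJ db/db mice (2-7 months, 35-60 g), 4 h fasted baseline tail blood on day 1; extremes excluded, randomized into groups (N = 4-6) of equal mean glucose. Dosed po as suspension in 2% Tween 80/saline on afternoons of days 1-3 (fed) and day 4 after 3 h fast. Plasma glucose (Abbott VP analyzer) 2 and 4 h post-dose, mean versus day-1 baseline; ANOVA with one-sided Dunnett's test against vehicle.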

Mus musculus [2] = assay: percentage change in plasma glucose concentration of drug treated mice relative to vehicle controls at 27 mg/kg (once daily perorally x 4) in groups of db/db mice; NA = not active; assay type: functional, organism-based; set-up: dose 27 mg/kg; summary of the method: as §1
Mus musculus [3] = assay: Percentage change in plasma glucose concentration of drug treated mice relative to vehicle controls at 100 mg/kg (once daily perorally x 4) in groups of db/db mice; NA = not active; assay type: functional, organism-based; set-up: dose 100 mg/kg; summary of the method: as §1
Mus musculus [4] = assay: percentage change in plasma glucose concentration of drug treated mice relative to vehicle controls at 100 mg/kg (once daily perorally x 4) in groups of db/db mice compared to vehicle control; assay type: functional; conditions: route oral; summary of the method: as §1
Mus musculus [5] = assay: percentage change in plasma glucose concentration of drug treated mice relative to vehicle controls at 20 mg/kg (once daily perorally x 4) in groups of db/db mice; assay type: functional; conditions: route oral; summary of the method: as §1
Mus musculus [6] = assay: percentage change in plasma glucose concentration of drug treated mice relative to vehicle controls at 5 mg/kg (once daily perorally x 4) in groups of db/db mice; assay type: functional; conditions: route oral; summary of the method: as §1
Mus musculus [7] = assay: percentage change in plasma glucose concentration of drug treated mice relative to vehicle controls at 20 mg/kg (once daily perorally x 4) in groups of db/db mice; Not active; assay type: functional, organism-based; set-up: dose 20 mg/kg; summary of the method: as §1
Mus musculus [8] = assay: percentage change in plasma glucose concentration of drug treated mice relative to vehicle controls at 5 mg/kg (once daily perorally x 4) in groups of db/db mice; not active, generally less than -15% change; assay type: functional, organism-based; set-up: dose 5 mg/kg; summary of the method: as §1
Mus musculus [9] = assay: percentage change in plasma glucose concentration of drug treated mice relative to vehicle controls at 20 mg/kg (once daily perorally x 4) in groups of db/db mice; NA = not active; assay type: functional, organism-based; set-up: dose 20 mg/kg; summary of the method: as §1
[10] = Partition coefficient (logP); assay type: physicochemical; conditions: octanol/water
Summary of the method: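 Manual shake-flask octanol/aqueous partition. Buffer was 0.01 M K2HPO4 at pH 7.4. Sample was shaken 1 min, equilibrated 4 h, and phases separated and centrifuged. Each phase was quantified by reverse-phase C18 HPLC (acetonitrile/0.01 M […] pH 3.5, 214 nm). Average of at least two runs.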

[11] = Dissociation constant measured by potentiometric titration (in duplicate) in 1:1 dioxane-water using a Fisher accumet pH meter model 630 and a Perkin-Elmer chart recorder model 56.; assay type: physicochemical
Summary of the method: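 Apparent pKa from potentiometric titration with 0.1 N NaOH in dioxane–water (1:1). Sample concentration 0.2 mM, solvent 30 mL, 25 °C, titrant flow 0.17 mL/min. Value is the average of two runs. The system was conditioned and checked in duplicate against piperazine, allantoin, barbituric acid and ciglitazone standards.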

Mus musculus [12] = assay: percentage change in plasma glucose concentration of drug treated mice relative to vehicle controls at 100 mg/kg (once daily perorally x 4) in groups of db/db mice; assay type: functional; conditions: route oral; summary of the method: as §1
Mus musculus [13] = assay: Percentage change in plasma glucose concentration of drug treated mice relative to vehicle controls at 20 mg/kg (once daily perorally x 4) in groups of db/db mice; NA = not active
Mus musculus [14] = assay: percentage change in plasma glucose concentration of drug treated mice relative to vehicle controls at 53 mg/kg (once daily perorally x 4) in groups of db/db mice; NA = not active; assay type: functional, organism-based; set-up: dose 53 mg/kg; summary of the method: as §1
Mus musculus [15] = assay: percentage change in plasma glucose concentration of drug treated mice relative to vehicle controls at 73 mg/kg (once daily perorally x 4) in groups of db/db mice compared to vehicle control; assay type: functional; conditions: route oral; summary of the method: as §1
Mus musculus [16] = assay: percentage change in plasma glucose concentration of drug treated mice relative to vehicle controls at 100 mg/kg (once daily perorally x 4) in groups of db/db mice; NA= not active; assay type: functional, organism-based; set-up: dose 100 mg/kg; summary of the method: as §1
Mus musculus [17] = assay: percentage change in plasma glucose concentration of drug treated mice relative to vehicle controls at 100 mg/kg (once daily perorally x 4) in groups of db/db mice; Not active; assay type: functional, organism-based; set-up: dose 100 mg/kg; summary of the method: as §1

SMILES: Oc1[nH]nc(C(F)(F)F)c1Cc1ccc2sccc2c1
Change (Mus musculus [1]): -29%

SMILES: Oc1[nH]ncc1Cc1ccc2ccccc2c1
Change (Mus musculus [2]): inactive

SMILES: Oc1onc(-c2ccccc2)c1Cc1ccc2ccccc2c1
Change (Mus musculus [3]): inactive

SMILES: Oc1[nH]nc(C(F)(F)F)c1Cc1ccccc1
Change (Mus musculus [4]): -33%
Change (Mus musculus [5]): -18%

SMILES: COC(=O)c1cc(-c2ccc3ccccc3c2)[nH]n1
Change (Mus musculus [3]): inactive

SMILES: Oc1[nH]nc(C(F)(F)F)c1Cc1ccc2nccnc2c1
Change (Mus musculus [1]): -27%

SMILES: Oc1[nH]nc(C(F)(F)F)c1Cc1ccc2c(Br)cccc2c1
Change (Mus musculus [1]): -22%

SMILES: Oc1[nH]nc(C(F)(F)F)c1Cc1ccc2c(c1)OCO2
Change (Mus musculus [1]): -38%

SMILES: Oc1[nH]nc(C(F)(F)F)c1Cc1ccc2ccccc2c1
Change (Mus musculus [6]): -16%

SMILES: Oc1[nH]nc2c1CCc1sccc1-2
Change (Mus musculus [3]): inactive

SMILES: O=C1NC(=O)C(Cc2ccc3ccccc3c2)=C1O
Change (Mus musculus [7]): inactive

SMILES: O=C(O)C(=O)/C=C(\O)c1ccc2ccccc2c1
Change (Mus musculus [4]): -28%

SMILES: Cc1n[nH]c(O)c1Cc1ccc2ccccc2c1Br
Change (Mus musculus [5]): -20%

SMILES: CCc1n[nH]c(O)c1Cc1ccc2ccccc2c1
Change (Mus musculus [1]): -32%
Change (Mus musculus [8]): Not significant

SMILES: Oc1cc(CSc2nc3ccccc3s2)no1
Change (Mus musculus [3]): inactive

SMILES: COCc1n[nH]c(O)c1Cc1ccc2ccccc2c1
Change (Mus musculus [4]): -39%
Change (Mus musculus [9]): inactive

SMILES: Cc1n[nH]c(O)c1Cc1ccc2c(c1)OCCO2
Change (Mus musculus [1]): -21%

logP [10]: 3.61
pKa [11]: 7.8
SMILES: CC1(COc2ccc(CC3SC(=O)NC3=O)cc2)CCCCC1 (stereo not given) [CIGLITAZONE]
Change (Mus musculus [4]): -28%

SMILES: Cc1n[nH]c(O)c1Cc1ccc2ccccc2c1
Change (Mus musculus [4]): -42%
Change (Mus musculus [1]): -31%

SMILES: Cc1[nH]oc(=O)c1Cc1ccc2ccccc2c1
Change (Mus musculus [12]): -17%

SMILES: O=[N+]([O-])c1ccc(-c2n[nH]c(O)c2Cc2ccc3ccccc3c2)cc1
Change (Mus musculus [3]): inactive

SMILES: Cc1o[nH]c(=O)c1Cc1ccc2ccccc2c1Br
Change (Mus musculus [9]): inactive

SMILES: Oc1[nH]nc(C(F)(F)F)c1Cc1ccc2c(c1)CCC(Cc1ccccc1)O2 (stereo not given)
Change (Mus musculus [3]): inactive

SMILES: Oc1cc(C23CC4CC(CC(C4)C2)C3)n[nH]1
Change (Mus musculus [13]): inactive

SMILES: COC(=O)C(=O)/C=C(\O)c1ccc2ccccc2c1
Change (Mus musculus [4]): -37%

SMILES: O=C(O)c1cc(-c2ccc3ccccc3c2)[nH]n1
Change (Mus musculus [3]): inactive

SMILES: Oc1nnnn1Cc1ccc2ccccc2c1
Change (Mus musculus [3]): inactive

SMILES: Cc1n[nH]c(O)c1Cc1nc2ccccc2o1
Change (Mus musculus [14]): inactive

SMILES: Oc1[nH]nc(C(F)(F)C(F)(F)F)c1Cc1ccc2ccccc2c1
Change (Mus musculus [3]): inactive

logP ([10]; read-out: logP): 2.12
pKa [11]: 9.11
SMILES: Cn1nnc(O)c1Cc1ccc2ccccc2c1
Change (Mus musculus [9]): inactive

SMILES: Oc1[nH]nc(-c2ccccc2)c1Cc1ccc2ccccc2c1
Change (Mus musculus [3]): inactive

SMILES: Nc1n[nH]c(O)c1Cc1ccc2ccccc2c1
Change (Mus musculus [15]): -27%

SMILES: Cc1n[nH]c(O)c1Cc1cccc2ccccc12
Change (Mus musculus [9]): inactive

SMILES: Cc1n[nH]c(O)c1Cc1ccccc1
Change (Mus musculus [3]): inactive

SMILES: Oc1[nH]nc(C(F)(F)C(F)(F)C(F)(F)F)c1Cc1ccc2ccccc2c1
Change (Mus musculus [16]): inactive

SMILES: Oc1[nH]nc2c1CCc1ccccc1-2
Change (Mus musculus [3]): inactive

SMILES: COCc1noc(O)c1Cc1ccc2ccccc2c1
Change (Mus musculus [3]): inactive

SMILES: Oc1n[nH]nc1Cc1ccc2ccccc2c1
Change (Mus musculus [3]): inactive

SMILES: CC(C)c1n[nH]c(O)c1Cc1ccc2ccccc2c1
Change (Mus musculus [4]): -30.4%

logP ([10]; read-out: logP): 0.72
pKa [11]: 5.77
SMILES: c1ccc2cc(Cc3nnn[nH]3)ccc2c1
Change (Mus musculus [7]): inactive

SMILES: CCCc1o[nH]c(=O)c1Cc1ccc2ccccc2c1
Change (Mus musculus [9]): inactive

SMILES: NNc1n[nH]c(O)c1Cc1ccc2ccccc2c1
Change (Mus musculus [3]): inactive

SMILES: Cc1o[nH]c(=O)c1Cc1ccccc1
Change (Mus musculus [3]): inactive

SMILES: Cc1c(Cc2ccc3ccccc3c2)o[nH]c1=O
Change (Mus musculus [3]): inactive

SMILES: Oc1c(Cc2ccc3ccccc3c2)nnn1Cc1ccccc1
Change (Mus musculus [3]): inactive

SMILES: Cc1c(O)nnn1Cc1ccc2ccccc2c1
Change (Mus musculus [3]): inactive

SMILES: C[n+]1nn(Cc2ccccc2)c([O-])c1Cc1ccc2ccccc2c1
Change (Mus musculus [16]): inactive

SMILES: Oc1cc(CSc2nc3ccccc3s2)n[nH]1
Change (Mus musculus [3]): inactive

SMILES: Cc1onc(O)c1Cc1ccc2ccccc2c1
Change (Mus musculus [4]): -48%
Change (Mus musculus [1]): -25%

SMILES: Cc1noc(O)c1Cc1ccc2ccccc2c1Br
Change (Mus musculus [9]): inactive

SMILES: Oc1n[nH]c(O)c1Cc1ccc2ccccc2c1
Change (Mus musculus [3]): inactive

SMILES: Oc1cc(Cc2ccc3ccccc3c2)n[nH]1
Change (Mus musculus [3]): inactive

SMILES: CCc1o[nH]c(=O)c1Cc1ccc2ccccc2c1
Change (Mus musculus [9]): inactive

logP ([10]; read-out: logP): 1.09
pKa [11]: 6.52
SMILES: O=C(O)CCc1ccc2ccccc2c1
Change (Mus musculus [17]): inactive

SMILES: Cc1n[nH]c(O)c1CSc1nc2ccccc2[nH]1
Change (Mus musculus [16]): inactive

SMILES: Oc1cc(CSc2ccc3ccccc3c2)no1
Change (Mus musculus [3]): inactive

SMILES: Cc1c(Cc2ccc3ccccc3c2)n[nH]c1O
Change (Mus musculus [9]): inactive
